The values that follow come from ChEMBL document CHEMBL1157207, “Synthesis of 3,5-bis(2-indolyl)pyridine and 3-[(2-indolyl)-5-phenyl]pyridine derivatives as CDK inhibitors and cytotoxic agents” (Bioorg Med Chem, 2008).

SMILES strings stand for the structures. Bounds are passed on as bounds.

Test [1] is described as follows: Inhibition of starfish CDK1/cyclin B. Also noted: species or system Marthasterias glacialis. A digest of the protocol:
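CDK1/cyclin B taken from M-phase starfish (Marthasterias glacialis) oocytes and affinity-purified on p9CKShs1-sepharose beads, eluted with free p9CKShs1. Assayed in buffer C with 1 mg/ml histone H1 and 15 µM [γ-33P]ATP, 30 µl final, 10 min at 30 °C. Detection by P81 phosphocellulose paper binding and scintillation counting. IC50 averaged from two experiments.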

The nature of test [2]: Inhibition of pig brain GSK3alpha/beta. Also noted: species or system Sus scrofa. A digest of the protocol: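 GSK-3α/β purified from porcine brain, diluted 1/100 in 1 mg/ml BSA, 10 mM DTT. Assayed in buffer A (pH 7.5, with heparin) with GS-1 peptide (5 µl of 40 µM) as substrate and 15 µM [γ-33P]ATP, 30 µl final, 30 min at 30 °C. Detection by P81 phosphocellulose paper binding, phosphoric acid washes, scintillation counting. IC50 averaged from two experiments; DMSO controls.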

A further test relates to CCRF-CEM. As to the kind of experiment: Cytotoxicity against human CEM cells. It is filed as functional, cell-based. A digest of the protocol: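 CEM human leukaemia cells kept in RPMI 1640 with 10% FBS, 2 mM glutamine, penicillin/streptomycin, 37 °C, 5% CO2. Exponentially growing cells seeded at 2×10^4 per well with various drug concentrations, 72 h at 37 °C; tetrazolium dye (CellTiter 96 AQueous One) then added for 2 h, absorbance read at 492 nm. IC50 averaged from two experiments.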

Test [3] in a line: Inhibition of recombinant CDK5/p25 expressed in Escherichia coli. A digest of the protocol:
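Recombinant CDK5 and p25 expressed in E. coli as GST fusions, purified on glutathione-agarose and mixed in equal amounts. Assayed in buffer C with 1 mg/ml histone H1 and 15 µM [γ-33P]ATP, 30 µl final, 10 min at 30 °C. Detection by P81 phosphocellulose paper binding and scintillation counting. IC50 averaged from two experiments.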

Usually IC50 stands for the concentration that inhibits the measured activity by half. As to `CN(C)CCCOc1ccc(-c2cncc(-c3cc4cc(O)ccc4n3CCCN(C)C)c2)cc1`, the IC50 in test [1] is > 10 µM; in test [2], > 10 µM; in the test on CCRF-CEM, 12.7 µM.

For `CN(C)CCCOc1ccc(-c2cncc(-c3cc4cc(O)ccc4[nH]3)c2)cc1`, the half-maximal inhibitory concentration (IC50) in test [1] turned out to be 1.9 µM; in test [2], 3.8 µM; in the test on CCRF-CEM, 5.35 µM; in test [3], 5 µM.

As to `CN(C)CCOc1ccc(-c2cncc(-c3cc4cc(O)ccc4n3CCN(C)C)c2)cc1`, the IC50 is > 10 µM in test [1], > 10 µM in test [2] and 31.9 µM in the test with CCRF-CEM.

For the molecule `CN(C)CCOc1ccc(-c2cncc(-c3cc4cc(O)ccc4[nH]3)c2)cc1`, the IC50 in test [1] was 3.6 µM; in test [2], 4.6 µM; in the test on CCRF-CEM it was 12.3 µM; in test [3] it was 6.7 µM.

Turning to `CN(C)CCOc1ccc(-c2cncc(-c3cc4ccccc4[nH]3)c2)cc1`, the IC50 in test [1] was determined as 2.5 µM; in test [2] it was 4.8 µM; in the test on CCRF-CEM, 9.02 µM; in test [3] it was 3.1 µM.

For the molecule `CN(C)CCCOc1ccc(-c2cncc(-c3cc4ccccc4[nH]3)c2)cc1`, the IC50 in test [1] was found to be 0.9 µM; in test [2], 31 µM; with CCRF-CEM, 5.4 µM; in test [3], 1 µM.

Take `CN(C)CCCn1c(-c2cncc(-c3cc4cc(O)ccc4[nH]3)c2)cc2cc(O)ccc21`: the IC50 is > 10 µM in test [1], > 10 µM in test [2] and 14.2 µM in the test on CCRF-CEM.

Regarding `Oc1ccc2[nH]c(-c3cncc(-c4cc5cc(O)ccc5[nH]4)c3)cc2c1`, the IC50 in test [1] was 0.54 µM; in test [2] it was 30 µM; in the test on CCRF-CEM it was 7.99 µM; in test [3], 1.2 µM.

In the case of `CN(C)CCn1c(-c2cncc(-c3cc4cc(O)ccc4[nH]3)c2)cc2cc(O)ccc21`, the IC50 in test [1] is > 10 µM; in test [2] it was > 10 µM; in the test on CCRF-CEM, 5.76 µM.

For `CN(C)CCn1c(-c2cncc(-c3cc4cc(O)ccc4n3CCN(C)C)c2)cc2cc(O)ccc21`, the results for the half-inhibitory concentration (IC50) (in test [1]; in test [2]; in the test on CCRF-CEM) were > 10 µM, > 10 µM and 14.8 µM, respectively.

Regarding `CN(C)CCCOc1ccc(-c2cncc(-c3cc4ccccc4n3CCCN(C)C)c2)cc1`, the IC50 is > 10 µM in test [1], > 10 µM in test [2] and 4.19 µM with CCRF-CEM.

For `Oc1ccc(-c2cncc(-c3cc4cc(O)ccc4[nH]3)c2)cc1`, the IC50 turned out to be 0.31 µM in test [1], 40 µM in test [2], 14.5 µM in the test with CCRF-CEM and 1.5 µM in test [3].

With `CN(C)CCOc1ccc(-c2cncc(-c3cc4ccccc4n3CCN(C)C)c2)cc1`, the values for the IC50 (in test [1]; in test [2]; in the test on CCRF-CEM) were > 10 µM, > 10 µM and 7.97 µM, respectively.

As for `Oc1ccc(-c2cncc(-c3cc4ccccc4[nH]3)c2)cc1`, the IC50 was 0.7 µM in test [1], > 100 µM in test [2], 4.67 µM in the test on CCRF-CEM and 0.9 µM in test [3].

Take `CN(C)CCCn1c(-c2cncc(-c3cc4cc(O)ccc4n3CCCN(C)C)c2)cc2cc(O)ccc21`: the half-inhibitory concentration (IC50) in test [1] is > 10 µM; in test [2] it was > 10 µM; with CCRF-CEM, 11.1 µM.
